Measurements published in ChEMBL document CHEMBL3745695, “Novel Hits in the Correction of ΔF508-Cystic Fibrosis Transmembrane Conductance Regulator (CFTR) Protein: Synthesis, Pharmacological, and ADME Evaluation of Tetrahydropyrido[4,3-d]pyrimidines for the Potential Treatment of Cystic Fibrosis” (J Med Chem, 2015).
Values after ≈ are worked out from the molar mass of the structure shown.

Key:
[1] = tested on: Cystic fibrosis transmembrane conductance regulator (Homo sapiens), P13569 [F508del]; assay: (§1) Corrector activity at human CFTR F508 deletion mutant expressed in FRT cells incubated for 25 mins with forskolin by YFP-based fluorescence analysis relative to control; assay type: cell-based
Sequence of Cystic fibrosis transmembrane conductance regulator (Homo sapiens), P13569 [F508del] (P13569 as listed by the source): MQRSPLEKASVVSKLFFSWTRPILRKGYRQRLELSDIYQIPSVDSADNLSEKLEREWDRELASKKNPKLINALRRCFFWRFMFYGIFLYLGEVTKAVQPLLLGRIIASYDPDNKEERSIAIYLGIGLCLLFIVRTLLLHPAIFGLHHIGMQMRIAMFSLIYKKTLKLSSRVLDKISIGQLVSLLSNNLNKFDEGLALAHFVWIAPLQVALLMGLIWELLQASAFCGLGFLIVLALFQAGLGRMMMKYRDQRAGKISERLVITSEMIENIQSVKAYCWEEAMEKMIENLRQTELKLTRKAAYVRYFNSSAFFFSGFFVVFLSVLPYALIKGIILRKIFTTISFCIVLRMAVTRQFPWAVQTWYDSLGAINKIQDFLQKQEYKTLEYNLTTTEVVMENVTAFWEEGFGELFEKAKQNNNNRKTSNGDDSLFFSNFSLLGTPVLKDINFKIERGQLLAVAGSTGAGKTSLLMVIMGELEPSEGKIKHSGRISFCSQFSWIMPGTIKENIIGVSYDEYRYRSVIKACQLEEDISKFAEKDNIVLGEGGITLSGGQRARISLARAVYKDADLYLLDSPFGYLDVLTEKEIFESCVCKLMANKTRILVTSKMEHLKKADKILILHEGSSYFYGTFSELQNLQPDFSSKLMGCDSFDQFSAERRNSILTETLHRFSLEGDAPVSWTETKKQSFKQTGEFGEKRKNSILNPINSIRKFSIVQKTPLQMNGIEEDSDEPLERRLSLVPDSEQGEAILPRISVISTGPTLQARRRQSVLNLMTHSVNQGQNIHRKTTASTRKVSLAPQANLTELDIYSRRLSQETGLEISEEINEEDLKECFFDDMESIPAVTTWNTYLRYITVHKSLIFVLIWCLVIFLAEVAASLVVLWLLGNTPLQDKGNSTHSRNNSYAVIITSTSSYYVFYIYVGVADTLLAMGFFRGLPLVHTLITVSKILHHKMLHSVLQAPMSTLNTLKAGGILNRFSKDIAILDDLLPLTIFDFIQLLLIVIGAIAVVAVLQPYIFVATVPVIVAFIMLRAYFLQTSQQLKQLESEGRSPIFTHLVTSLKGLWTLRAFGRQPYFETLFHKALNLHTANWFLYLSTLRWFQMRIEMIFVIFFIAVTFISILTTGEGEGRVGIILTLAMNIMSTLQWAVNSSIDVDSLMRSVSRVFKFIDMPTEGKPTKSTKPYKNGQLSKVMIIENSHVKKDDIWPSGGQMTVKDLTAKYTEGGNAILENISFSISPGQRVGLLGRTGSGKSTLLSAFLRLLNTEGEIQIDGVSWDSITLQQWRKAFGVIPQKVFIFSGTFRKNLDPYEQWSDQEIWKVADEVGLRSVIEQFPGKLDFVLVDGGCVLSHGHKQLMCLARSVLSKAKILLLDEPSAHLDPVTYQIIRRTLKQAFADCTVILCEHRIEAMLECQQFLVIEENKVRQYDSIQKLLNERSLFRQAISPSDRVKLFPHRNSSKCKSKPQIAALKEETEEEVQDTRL
Procedure, shortened: (§2)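 FRT cells co-expressing ΔF508-CFTR and YFP-H148Q/I152L, grown 18–24 h at 37 °C, then 18–24 h at 37 °C with test compound. Then 25 min in PBS with forskolin (20 μM) plus genistein (50 μM). Iodide injected (final 100 mM) with a 14-s read. Exponential fit of the final 11 s gave dF/dt. EC50/Emax from dose–response, normalized to DMSO (0%) and positive control (100%). Mean of 2–3 experiments.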

[2] = molecular target: Cystic fibrosis transmembrane conductance regulator (Homo sapiens, UniProt P13569, F508DEL); assay: as §1; assay type: cell-based; procedure, shortened: as §2
Sequence of Cystic fibrosis transmembrane conductance regulator (P13569 as listed by the source): as above

[3] = Permeability of compound at 10 uM after 4 hrs by PAMPA; assay type: ADME
Procedure, shortened: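 PAMPA with porcine brain lipid (2% w/v in dodecane). Compound 10 μM in HBSS/Hepes pH 7.4 in the donor well, 4 h at 37 °C and 80% humidity, warfarin membrane-integrity control. Donor and acceptor concentrations by UPLC-MS-TOF; effective permeability Pe calculated.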

[4] = tested on: Cystic fibrosis transmembrane conductance regulator (Homo sapiens), P13569 [F508del]; assay: Corrector activity at human CFTR F508 deletion mutant expressed in human A549 cells incubated for 25 mins by YFP-based fluorescence analysis; assay type: cell-based
Procedure, shortened: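 A549 cells stably co-expressing ΔF508-CFTR and YFP-H148Q/I152L, cultured in DMEM/F-12. Corrector treatment 18–24 h at 37 °C, then 25 min forskolin (20 μM) plus genistein (50 μM). Iodide injected (final 100 mM). Initial slope dF/dt taken from an exponential fit of the final 11 s. EC50/Emax from dose–response. Mean of 2–3 independent experiments.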

[5] = Stability in rat plasma assessed as compound remaining after 3 hrs by LC-MS/MS analysis; assay type: ADME, cell-free; conditions: read-out: Stability
Procedure, shortened: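 Compound at 10 μM in 100% fresh rat plasma at 37 °C, sampled to 3 h. Quenched with 3 volumes cold acetonitrile, centrifuged 3000 g for 15 min, supernatant diluted 1:10 in water, LC-MS/MS. Reported as % remaining.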

[6] = Solubility of the compound in 50 mM ammonium acetate buffer at 250 uM at pH 7.4 after 24 hrs by UPLC/UV/TOF-MS analysis; assay type: physicochemical; conditions: for solubility at 24 h, 250 µM: 50 mM ammonium acetate buffer, pH 7.4
Procedure, shortened: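 From 10 mM DMSO stock, 250 μM in 50 mM ammonium acetate pH 7.4 (2.5% DMSO final). Shaken 24 h at room temperature, filtered, diluted 1:2. UPLC/UV (254 nm) quantified against a 250 μM standard in acetonitrile/buffer.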

[7] = molecular target: Cystic fibrosis transmembrane conductance regulator (Homo sapiens) (UniProt P13569); assay: Activity at human wild type CFTR expressed in FRT cells at 10 uM incubated for 25 mins with forskolin by YFP-based fluorescence analysis; assay type: cell-based
Sequence of Cystic fibrosis transmembrane conductance regulator (Homo sapiens) (P13569 whole entry, looked up): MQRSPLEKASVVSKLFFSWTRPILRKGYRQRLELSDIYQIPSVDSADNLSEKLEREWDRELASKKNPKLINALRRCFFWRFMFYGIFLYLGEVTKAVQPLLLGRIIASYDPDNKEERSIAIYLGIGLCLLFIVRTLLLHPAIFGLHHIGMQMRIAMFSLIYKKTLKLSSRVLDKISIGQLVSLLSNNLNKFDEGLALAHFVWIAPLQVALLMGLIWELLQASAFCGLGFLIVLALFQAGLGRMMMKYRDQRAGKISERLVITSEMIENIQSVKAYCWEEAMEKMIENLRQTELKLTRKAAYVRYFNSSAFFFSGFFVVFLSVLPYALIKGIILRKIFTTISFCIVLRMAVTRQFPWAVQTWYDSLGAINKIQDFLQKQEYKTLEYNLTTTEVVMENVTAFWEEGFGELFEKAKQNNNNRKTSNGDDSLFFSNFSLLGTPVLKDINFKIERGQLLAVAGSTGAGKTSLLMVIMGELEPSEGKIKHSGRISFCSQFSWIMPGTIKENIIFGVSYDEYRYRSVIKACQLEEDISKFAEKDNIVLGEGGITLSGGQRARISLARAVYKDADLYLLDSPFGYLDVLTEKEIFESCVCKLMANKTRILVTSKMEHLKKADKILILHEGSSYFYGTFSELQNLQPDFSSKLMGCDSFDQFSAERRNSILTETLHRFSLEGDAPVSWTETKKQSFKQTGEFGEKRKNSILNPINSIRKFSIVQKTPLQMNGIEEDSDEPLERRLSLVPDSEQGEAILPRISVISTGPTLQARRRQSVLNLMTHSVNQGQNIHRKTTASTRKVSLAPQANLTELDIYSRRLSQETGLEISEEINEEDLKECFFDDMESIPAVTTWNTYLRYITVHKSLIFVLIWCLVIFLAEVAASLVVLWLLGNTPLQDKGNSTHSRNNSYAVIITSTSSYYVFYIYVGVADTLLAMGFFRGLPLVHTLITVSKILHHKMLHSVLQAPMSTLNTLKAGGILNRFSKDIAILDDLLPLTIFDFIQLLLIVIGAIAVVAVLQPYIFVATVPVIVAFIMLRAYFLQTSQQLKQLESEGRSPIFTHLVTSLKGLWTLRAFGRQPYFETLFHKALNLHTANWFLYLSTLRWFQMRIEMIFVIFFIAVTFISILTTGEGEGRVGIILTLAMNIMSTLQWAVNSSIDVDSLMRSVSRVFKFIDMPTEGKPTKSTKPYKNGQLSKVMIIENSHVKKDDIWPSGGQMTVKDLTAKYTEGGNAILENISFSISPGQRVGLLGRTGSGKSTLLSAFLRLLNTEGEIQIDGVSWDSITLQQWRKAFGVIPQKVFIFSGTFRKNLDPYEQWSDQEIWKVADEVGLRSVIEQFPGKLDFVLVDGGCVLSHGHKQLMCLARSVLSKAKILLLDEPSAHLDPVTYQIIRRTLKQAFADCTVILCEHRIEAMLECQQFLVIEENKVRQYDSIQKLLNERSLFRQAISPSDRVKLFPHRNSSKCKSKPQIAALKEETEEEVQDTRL
Procedure, shortened: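 FRT cells stably co-expressing human CFTR and halide-sensing YFP-H148Q/I152L, plated 50,000 cells/well. At assay, PBS wash, then 25 min in PBS with forskolin (20 μM). Iodide solution injected (final I⁻ 100 mM) during a 14-s fluorescence reading (ex 500, em 535 nm). The final 11 s were fitted exponentially to give initial slope dF/dt. Test compounds at 10 μM, normalized to DMSO (100%). Mean of 2 or 3 independent experiments.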

[8] = Efflux ratio of permeability from basolateral to apical over apical to basolateral side of MDCK cells at 10 uM incubated for 2 hrs by LC-MS analysis; assay type: ADME, cell-based, Canis lupus familiaris; conditions: dog
Procedure, shortened: (§3)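 MDCK monolayers on inserts seeded 5 days earlier, TEER >70 Ohm×cm². Compound 10 μM in HBSS-Hepes added to the donor side, in duplicate, each direction. 2 h at 37 °C with agitation, sampled at 0 and 120 min, LC-MS. Integrity checked with Lucifer Yellow. Papp calculated for each direction; efflux ratio is B→A over A→B.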

[9] = Apparent permeability from apical to basolateral side in MDCK cells at 10 uM incubated for 2 hrs by LC-MS analysis; assay type: ADME, cell-based, Canis lupus familiaris; conditions: dog; procedure, shortened: as §3
[10] = tested on: Cystic fibrosis transmembrane conductance regulator (Homo sapiens), P13569 [F508del]; assay: Corrector activity at human CFTR F508 deletion mutant expressed in FRT cells at 15 uM incubated for 25 mins with forskolin by YFP-based fluorescence analysis relative to control; assay type: cell-based
CYP3A4 = CYP3A4 (Homo sapiens, UniProt P08684); assay: Metabolic stability assessed as recombinant human CYP3A4-mediated drug degradation by measuring compound remaining incubated for 1 hr by MS analysis; assay type: ADME; conditions: read-out: Stability
Sequence of CYP3A4 (P08684 whole entry): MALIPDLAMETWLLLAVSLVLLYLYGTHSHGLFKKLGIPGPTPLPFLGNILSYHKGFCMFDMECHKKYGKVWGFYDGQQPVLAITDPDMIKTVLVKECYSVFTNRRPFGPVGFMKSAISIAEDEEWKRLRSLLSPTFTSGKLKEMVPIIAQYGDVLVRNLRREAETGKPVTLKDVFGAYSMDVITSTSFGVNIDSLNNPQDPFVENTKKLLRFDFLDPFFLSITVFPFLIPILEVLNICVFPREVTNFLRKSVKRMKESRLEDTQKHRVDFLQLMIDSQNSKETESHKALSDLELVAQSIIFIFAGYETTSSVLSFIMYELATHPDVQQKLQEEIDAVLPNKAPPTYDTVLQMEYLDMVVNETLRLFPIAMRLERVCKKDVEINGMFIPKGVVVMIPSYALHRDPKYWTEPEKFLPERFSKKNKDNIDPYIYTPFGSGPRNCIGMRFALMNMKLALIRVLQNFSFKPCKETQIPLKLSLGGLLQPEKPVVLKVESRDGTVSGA
Procedure, shortened: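 Recombinant hCYP3A4 at 20 pmol/mL, compound at 1 μM final with 0.25% organic solvent. 1 h at 37 °C with or without NADPH regenerating system, acetonitrile stop. Reported as % remaining by MS, NADPH sample versus the no-NADPH control.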

[11] = tested on: Cystic fibrosis transmembrane conductance regulator (Homo sapiens), P13569 [F508del]; assay: Corrector activity at human CFTR F508 deletion mutant expressed in FRT cells at 10 uM incubated for 25 mins with forskolin by YFP-based fluorescence analysis relative to control; assay type: cell-based

NC(=O)C1CCN(c2nc(-c3ccccn3)nc3c2CN(Cc2ccccc2)CC3)CC1
Emax [1]: 56.6%
EC50 [2]: 1400 nM
permeability [3]: permeable
Emax [4]: 34.4%
remaining at 3 h [5]: 85%
solubility at 24 h, 250 µM [6]: 250 µM (≈ 107 µg/mL)
Emax [7]: 103%
efflux ratio at 2 h, 10 µM [8]: 52.3
Papp A→B at 2 h, 10 µM [9]: 0.4 ×10⁻⁶ cm/s
Emax [10]: 74.6%
remaining at 1 h (CYP3A4): 71%

COc1ccc(S(=O)(=O)N2CCN(C(C)c3nc(OC4CCCCC4)c4ccccc4n3)CC2)cc1 (configuration not stated)
Emax [1]: 92.9%
EC50 [2]: 2200 nM
Emax [11]: 41.4%
solubility at 24 h, 250 µM [6]: 1 µM (≈ 0.511 µg/mL)
remaining at 1 h (CYP3A4): 13%

COc1ccc(Cl)cc1Nc1nc(-c2sc(NC(=O)c3ccccc3)nc2C)cs1
Emax [1]: 114%
EC50 [2]: 1100 nM
Emax [11]: 100%
solubility ([6]; buffer, pH 7.4, 24 h, 250 µM): 1 µM (≈ 0.457 µg/mL)
Emax [7]: 115%
remaining at 1 h (CYP3A4): 55%
